Structures are written as SMILES.

The nature of the series: Clearance in human liver microsomes assessed per mg of protein by LC/MS analysis. The series is classed as ADME, Microsome. The method in brief: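 Human liver microsomes at 0.5 mg/mL protein. Reaction started with NADPH, run at 37 °C without shaking. Aliquots taken at 0.1, 10, 20 and 30 min for LC/MS analysis. Clearance expressed in µL/min/mg.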
For orientation: Microsomes from liver hold many membrane-bound enzymes, among them those of drug oxidation.
Turning to `Fc1cc(N2CCNCC2Cc2ccccc2)cc2cc[nH]c12` (stereo not drawn), the microsomal CLint was 16.8 µL/min/mg.

`c1ccc(CC2CNCCN2c2ccc3[nH]ncc3c2)cc1` (stereo not drawn) registered an intrinsic clearance (microsomal CLint) of 3.8 µL/min/mg.

For the compound `c1ccc(CC2CNCCN2c2ccc3[nH]ccc3c2)cc1` (stereo not drawn), the microsomal CLint turned out to be 43.3 µL/min/mg.

The term microsomal CLint denotes a measure of how fast metabolising enzymes remove a compound, apart from limits set by blood flow. Lower therefore signals slow turnover.

These data come from ChEMBL document CHEMBL1177766, “2-Substituted N-aryl piperazines as novel triple reuptake inhibitors for the treatment of depression” (Bioorg Med Chem Lett, 2010).
